Target: T1, Mitogen-activated protein kinase 14 (Homo sapiens, UniProt Q16539)
Test: Inhibition of p38 alpha (unknown origin) at 10 uM using Ser/Thr 15 as substrate incubated for 1 hr in presence of ATP by Z'-Lyte assay relative to control
Conditions: not given
How it was run: (§1)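 Run by a commercial kinase profiling service at 100 µM ATP. Single-point screening was followed by 5-point titration (1 nM, 10 nM, 100 nM, 1 µM, 10 µM) for IC50.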

T1 sequence (Q16539 whole entry): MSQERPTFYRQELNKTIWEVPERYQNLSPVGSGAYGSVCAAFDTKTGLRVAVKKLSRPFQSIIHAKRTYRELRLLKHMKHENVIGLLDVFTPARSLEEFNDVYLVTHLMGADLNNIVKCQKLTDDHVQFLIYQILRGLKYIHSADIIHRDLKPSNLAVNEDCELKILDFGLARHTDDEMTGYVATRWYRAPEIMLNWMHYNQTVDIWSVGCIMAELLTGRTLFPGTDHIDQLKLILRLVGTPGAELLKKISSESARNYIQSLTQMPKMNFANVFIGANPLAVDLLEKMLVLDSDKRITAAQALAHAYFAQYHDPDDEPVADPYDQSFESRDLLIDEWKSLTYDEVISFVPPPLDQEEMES

SMILES	inhibition [%]
O=S(=O)(NCCCNc1nccc(-c2[nH]c(-c3ccccc3)nc2-c2ccc(F)c(O)c2)n1)c1ccc(C(F)(F)F)cc1	65.4
O=S(=O)(NCCCNc1nccc(-c2[nH]c(-c3ccccc3)nc2-c2ccc(Cl)c(O)c2)n1)c1ccc(O)cc1	77.6
COc1cc(-c2nc(-c3ccccc3)[nH]c2-c2ccnc(NCCCNS(=O)(=O)c3ccc(Cl)cc3)n2)ccc1F	72.8
COc1cc(-c2nc(-c3ccccc3)[nH]c2-c2ccnc(NCCCNS(=O)(=O)c3ccc(Br)cc3)n2)ccc1F	73.4
O=S(=O)(NCCCNc1nccc(-c2[nH]c(-c3ccccc3)nc2-c2ccc(Cl)c(O)c2)n1)c1cccc2ccccc12	51.1
Cc1ccc(S(=O)(=O)NCCCNc2nccc(-c3[nH]c(-c4ccccc4)nc3-c3ccc(Cl)c(O)c3)n2)cc1	70.8
O=S(=O)(NCCCNc1nccc(-c2[nH]c(-c3ccccc3)nc2-c2ccc(Cl)c(O)c2)n1)c1ccc(F)cc1	85.5
O=S(=O)(NCCCNc1nccc(-c2[nH]c(-c3ccccc3)nc2-c2ccc(F)c(O)c2)n1)c1ccc(Br)cc1	84.8
COc1cc(-c2nc(-c3ccccc3)[nH]c2-c2ccnc(NCCCNS(=O)(=O)c3ccccc3)n2)ccc1F	83.5
COc1cc(-c2nc(-c3ccccc3)[nH]c2-c2ccnc(NCCCNS(=O)(=O)c3ccc(F)cc3)n2)ccc1Cl	62.1
COc1ccc(S(=O)(=O)NCCCNc2nccc(-c3[nH]c(-c4ccccc4)nc3-c3ccc(F)c(OC)c3)n2)cc1	88.5
O=S(=O)(NCCCNc1nccc(-c2[nH]c(-c3ccccc3)nc2-c2ccc(F)c(O)c2)n1)c1cccc(F)c1	90.5
COc1cc(-c2nc(-c3ccccc3)[nH]c2-c2ccnc(NCCCNS(=O)(=O)c3cccc4ccccc34)n2)ccc1F	44.4
COc1cc(-c2nc(-c3ccccc3)[nH]c2-c2ccnc(NCCCNS(=O)(=O)c3ccccc3)n2)ccc1Cl	58.6
Cc1ccc(S(=O)(=O)NCCCNc2nccc(-c3[nH]c(-c4ccccc4)nc3-c3ccc(F)c(O)c3)n2)cc1	87.8
COc1cc(-c2nc(-c3ccccc3)[nH]c2-c2ccnc(NCCCNS(=O)(=O)c3ccc(C)cc3)n2)ccc1Cl	50.4
O=S(=O)(NCCCNc1nccc(-c2[nH]c(-c3ccccc3)nc2-c2ccc(Cl)c(O)c2)n1)c1cccc(F)c1	78.6

Target: T1, Mitogen-activated protein kinase 14
Test: Inhibition of p38 alpha (unknown origin) using Ser/Thr 15 as substrate incubated for 1 hr in presence of ATP by Z'-Lyte assay
Conditions: not given

SMILES	IC50 [µM]
O=S(=O)(NCCCNc1nccc(-c2[nH]c(-c3ccccc3)nc2-c2ccc(F)c(O)c2)n1)c1ccc(Br)cc1	0.33
O=S(=O)(NCCCNc1nccc(-c2[nH]c(-c3ccccc3)nc2-c2ccc(F)c(O)c2)n1)c1cccc(F)c1	0.14
Cc1ccc(S(=O)(=O)NCCCNc2nccc(-c3[nH]c(-c4ccccc4)nc3-c3ccc(F)c(O)c3)n2)cc1	0.2

Target: T2, Serine/threonine-protein kinase B-raf (Homo sapiens, UniProt P15056, V600E)
Test: Inhibition of BRAF V600E mutant (unknown origin) preincubated for 20 mins followed by 33P-ATP addition and measured after 2 hrs by HotSpot kinase assay
Conditions: not given

T2 sequence (P15056 2-766 V600E limits assumed): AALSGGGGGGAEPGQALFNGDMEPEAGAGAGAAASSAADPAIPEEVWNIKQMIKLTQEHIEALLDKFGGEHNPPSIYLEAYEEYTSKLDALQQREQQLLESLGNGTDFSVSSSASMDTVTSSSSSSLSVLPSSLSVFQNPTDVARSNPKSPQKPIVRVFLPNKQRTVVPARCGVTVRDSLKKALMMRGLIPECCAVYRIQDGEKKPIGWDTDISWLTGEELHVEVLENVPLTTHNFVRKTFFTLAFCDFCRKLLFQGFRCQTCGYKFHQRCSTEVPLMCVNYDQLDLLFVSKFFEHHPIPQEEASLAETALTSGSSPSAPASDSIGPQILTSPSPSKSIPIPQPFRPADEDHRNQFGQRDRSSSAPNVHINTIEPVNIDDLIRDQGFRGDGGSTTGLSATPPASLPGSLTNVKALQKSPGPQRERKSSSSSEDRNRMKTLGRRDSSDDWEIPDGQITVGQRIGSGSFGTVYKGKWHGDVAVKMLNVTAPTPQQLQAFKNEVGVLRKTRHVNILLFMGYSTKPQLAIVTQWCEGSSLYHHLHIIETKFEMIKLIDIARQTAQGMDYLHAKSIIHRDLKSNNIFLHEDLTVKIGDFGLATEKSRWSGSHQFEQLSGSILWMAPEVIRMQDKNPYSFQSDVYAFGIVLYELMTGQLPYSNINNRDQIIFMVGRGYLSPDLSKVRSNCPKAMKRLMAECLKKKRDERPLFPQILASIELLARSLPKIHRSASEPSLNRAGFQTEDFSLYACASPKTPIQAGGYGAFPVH

SMILES	IC50 [µM]
O=S(=O)(NCCNc1cc(-c2[nH]c(-c3ccccc3)nc2-c2cccc(O)c2)ccn1)c1ccc(O)cc1	0.032

Target: T2, Serine/threonine-protein kinase B-raf
Test: Inhibition of BRAF V600E mutant (unknown origin) using Ser/Thr 03 as substrate after 1 hr in presence of ATP by Z'-LYTE assay
Conditions: not given

SMILES	IC50 [µM]
O=S(=O)(NCCCNc1nccc(-c2[nH]c(-c3ccccc3)nc2-c2ccc(Cl)c(O)c2)n1)c1ccc(O)cc1	0.00781
Cc1ccc(S(=O)(=O)NCCCNc2nccc(-c3[nH]c(-c4ccccc4)nc3-c3ccc(Cl)c(O)c3)n2)cc1	0.00804
O=S(=O)(NCCCNc1nccc(-c2[nH]c(-c3ccccc3)nc2-c2ccc(F)c(O)c2)n1)c1ccc(Br)cc1	0.0263
O=S(=O)(NCCCNc1nccc(-c2[nH]c(-c3ccccc3)nc2-c2ccc(F)c(O)c2)n1)c1cccc(F)c1	0.0303
Cc1ccc(S(=O)(=O)NCCCNc2nccc(-c3[nH]c(-c4ccccc4)nc3-c3ccc(F)c(O)c3)n2)cc1	0.00868
O=S(=O)(NCCCNc1nccc(-c2[nH]c(-c3ccccc3)nc2-c2ccc(Cl)c(O)c2)n1)c1cccc(F)c1	0.0148

System: not listed separately
Test: Selectivity index, ratio of IC50 for human IOSE-80PC cells to IC50 for human LOX IMVI cells
Conditions: not given
How it was run: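 IC50 against IOSE-80PC normal ovarian epithelial cells (MTT, 5-dose) divided by IC50 against LOX-IMVI melanoma cells (MTT, 24 h compound exposure, means of duplicate experiments ± S.D.).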

SMILES	Ratio IC50
O=S(=O)(NCCCNc1nccc(-c2[nH]c(-c3ccccc3)nc2-c2ccc(F)c(O)c2)n1)c1ccc(C(F)(F)F)cc1	> 4.08
O=S(=O)(NCCCNc1nccc(-c2[nH]c(-c3ccccc3)nc2-c2ccc(Cl)c(O)c2)n1)c1ccc(F)cc1	> 4.35

System: not listed separately
Test: Inhibition of LPS stimulated TNF-alpha production in mouse RAW264.7 macrophages preincubated for 1 hr followed by LPS stimulation and measured after 24 hrs by EIA
Type: functional
Conditions: not given
How it was run: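 RAW 264.7 macrophages plated at 2 × 10⁵ cells per well and left overnight. Pretreated 1 h with compound, then stimulated 24 h with lipopolysaccharide. TNF-α in culture supernatant measured by EIA. BAY 11-7082 reference tested at 0.5, 1.0, 5.0 and 10.0 µM. Values are means ± S.D.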

SMILES	IC50 [µM]
Cc1ccc(S(=O)(=O)/C=C/C#N)cc1	5.18

System: Serine/threonine-protein kinase B-raf (Homo sapiens), P15056 [V600E]
Test: Inhibition of BRAF V600E mutant (unknown origin) at 10 uM using Ser/Thr 03 as substrate after 1 hr in presence of ATP by Z'-LYTE assay relative to control
Conditions: not given
How it was run: as §1

Serine/threonine-protein kinase B-raf (Homo sapiens), P15056 [V600E], sequence (P15056 whole entry V600E): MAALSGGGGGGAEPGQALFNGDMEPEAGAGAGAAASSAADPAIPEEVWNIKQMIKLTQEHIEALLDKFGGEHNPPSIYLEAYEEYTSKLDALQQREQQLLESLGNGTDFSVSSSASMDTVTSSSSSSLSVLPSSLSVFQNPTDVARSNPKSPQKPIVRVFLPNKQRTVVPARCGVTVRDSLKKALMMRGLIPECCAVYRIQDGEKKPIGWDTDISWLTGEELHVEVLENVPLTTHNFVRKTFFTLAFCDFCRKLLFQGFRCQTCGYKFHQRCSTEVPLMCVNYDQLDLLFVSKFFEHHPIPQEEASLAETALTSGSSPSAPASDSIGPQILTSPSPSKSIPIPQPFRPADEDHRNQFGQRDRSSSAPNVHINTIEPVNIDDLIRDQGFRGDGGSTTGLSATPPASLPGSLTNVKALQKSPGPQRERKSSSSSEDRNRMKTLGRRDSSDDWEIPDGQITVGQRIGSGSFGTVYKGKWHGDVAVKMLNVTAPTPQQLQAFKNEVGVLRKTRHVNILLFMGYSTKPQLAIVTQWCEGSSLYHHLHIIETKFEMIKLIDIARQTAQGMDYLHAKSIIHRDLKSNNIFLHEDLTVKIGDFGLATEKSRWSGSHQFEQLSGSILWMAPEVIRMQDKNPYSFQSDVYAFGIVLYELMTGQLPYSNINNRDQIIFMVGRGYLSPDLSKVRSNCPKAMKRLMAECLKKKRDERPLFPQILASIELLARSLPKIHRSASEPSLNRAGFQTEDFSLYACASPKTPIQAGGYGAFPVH

SMILES	inhibition [%]
O=S(=O)(NCCCNc1nccc(-c2[nH]c(-c3ccccc3)nc2-c2ccc(F)c(O)c2)n1)c1ccc(C(F)(F)F)cc1	98.4
O=S(=O)(NCCCNc1nccc(-c2[nH]c(-c3ccccc3)nc2-c2ccc(Cl)c(O)c2)n1)c1ccc(O)cc1	101
COc1cc(-c2nc(-c3ccccc3)[nH]c2-c2ccnc(NCCCNS(=O)(=O)c3ccc(Cl)cc3)n2)ccc1F	79.2
COc1cc(-c2nc(-c3ccccc3)[nH]c2-c2ccnc(NCCCNS(=O)(=O)c3ccc(Br)cc3)n2)ccc1F	81.5
O=S(=O)(NCCCNc1nccc(-c2[nH]c(-c3ccccc3)nc2-c2ccc(Cl)c(O)c2)n1)c1cccc2ccccc12	96.2
Cc1ccc(S(=O)(=O)NCCCNc2nccc(-c3[nH]c(-c4ccccc4)nc3-c3ccc(Cl)c(O)c3)n2)cc1	101
O=S(=O)(NCCCNc1nccc(-c2[nH]c(-c3ccccc3)nc2-c2ccc(Cl)c(O)c2)n1)c1ccc(F)cc1	97.1
O=S(=O)(NCCCNc1nccc(-c2[nH]c(-c3ccccc3)nc2-c2ccc(F)c(O)c2)n1)c1ccc(Br)cc1	100
COc1cc(-c2nc(-c3ccccc3)[nH]c2-c2ccnc(NCCCNS(=O)(=O)c3ccccc3)n2)ccc1F	77.3
COc1cc(-c2nc(-c3ccccc3)[nH]c2-c2ccnc(NCCCNS(=O)(=O)c3ccc(F)cc3)n2)ccc1Cl	81
COc1ccc(S(=O)(=O)NCCCNc2nccc(-c3[nH]c(-c4ccccc4)nc3-c3ccc(F)c(OC)c3)n2)cc1	89.1
O=S(=O)(NCCCNc1nccc(-c2[nH]c(-c3ccccc3)nc2-c2ccc(F)c(O)c2)n1)c1cccc(F)c1	100
COc1cc(-c2nc(-c3ccccc3)[nH]c2-c2ccnc(NCCCNS(=O)(=O)c3cccc4ccccc34)n2)ccc1F	81
COc1cc(-c2nc(-c3ccccc3)[nH]c2-c2ccnc(NCCCNS(=O)(=O)c3ccccc3)n2)ccc1Cl	80
Cc1ccc(S(=O)(=O)NCCCNc2nccc(-c3[nH]c(-c4ccccc4)nc3-c3ccc(F)c(O)c3)n2)cc1	101
COc1cc(-c2nc(-c3ccccc3)[nH]c2-c2ccnc(NCCCNS(=O)(=O)c3ccc(C)cc3)n2)ccc1Cl	88.2
O=S(=O)(NCCCNc1nccc(-c2[nH]c(-c3ccccc3)nc2-c2ccc(Cl)c(O)c2)n1)c1cccc(F)c1	101

System: LOX IMVI
Test: cells
Type: functional, cell-based
Conditions: Homo sapiens, 24 h

SMILES	IC50 [µM]
O=S(=O)(NCCCNc1nccc(-c2[nH]c(-c3ccccc3)nc2-c2ccc(F)c(O)c2)n1)c1ccc(C(F)(F)F)cc1	2.45
O=S(=O)(NCCCNc1nccc(-c2[nH]c(-c3ccccc3)nc2-c2ccc(Cl)c(O)c2)n1)c1ccc(O)cc1	36.8
COc1cc(-c2nc(-c3ccccc3)[nH]c2-c2ccnc(NCCCNS(=O)(=O)c3ccc(Cl)cc3)n2)ccc1F	83.1
COc1cc(-c2nc(-c3ccccc3)[nH]c2-c2ccnc(NCCCNS(=O)(=O)c3ccc(Br)cc3)n2)ccc1F	33.9
O=S(=O)(NCCCNc1nccc(-c2[nH]c(-c3ccccc3)nc2-c2ccc(Cl)c(O)c2)n1)c1cccc2ccccc12	7.72
Cc1ccc(S(=O)(=O)NCCCNc2nccc(-c3[nH]c(-c4ccccc4)nc3-c3ccc(Cl)c(O)c3)n2)cc1	6.02
O=S(=O)(NCCCNc1nccc(-c2[nH]c(-c3ccccc3)nc2-c2ccc(Cl)c(O)c2)n1)c1ccc(F)cc1	2.3
O=S(=O)(NCCCNc1nccc(-c2[nH]c(-c3ccccc3)nc2-c2ccc(F)c(O)c2)n1)c1ccc(Br)cc1	5.66
COc1cc(-c2nc(-c3ccccc3)[nH]c2-c2ccnc(NCCCNS(=O)(=O)c3ccccc3)n2)ccc1F	4.52
COc1cc(-c2nc(-c3ccccc3)[nH]c2-c2ccnc(NCCCNS(=O)(=O)c3ccc(F)cc3)n2)ccc1Cl	4.53
COc1ccc(S(=O)(=O)NCCCNc2nccc(-c3[nH]c(-c4ccccc4)nc3-c3ccc(F)c(OC)c3)n2)cc1	6.13
O=S(=O)(NCCCNc1nccc(-c2[nH]c(-c3ccccc3)nc2-c2ccc(F)c(O)c2)n1)c1cccc(F)c1	7.89
COc1cc(-c2nc(-c3ccccc3)[nH]c2-c2ccnc(NCCCNS(=O)(=O)c3cccc4ccccc34)n2)ccc1F	14.9
COc1cc(-c2nc(-c3ccccc3)[nH]c2-c2ccnc(NCCCNS(=O)(=O)c3ccccc3)n2)ccc1Cl	7.47
Cc1ccc(S(=O)(=O)NCCCNc2nccc(-c3[nH]c(-c4ccccc4)nc3-c3ccc(F)c(O)c3)n2)cc1	26.3
COc1cc(-c2nc(-c3ccccc3)[nH]c2-c2ccnc(NCCCNS(=O)(=O)c3ccc(C)cc3)n2)ccc1Cl	18.6
O=S(=O)(NCCCNc1nccc(-c2[nH]c(-c3ccccc3)nc2-c2ccc(Cl)c(O)c2)n1)c1cccc(F)c1	33.6

System: not listed separately
Test: Cytotoxicity against human IOSE-80PC cells assessed as reduction in cell viability incubated for 24 hrs by MTT assay
Type: cell-based, IOSE80pc
Conditions: not given
How it was run: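 Human ovarian epithelial IOSE-80PC cells grown in RPMI 1640 with FBS and penicillin-streptomycin, seeded at 1 × 10⁵/mL, exposed to a range of compound concentrations in 5-dose mode. Viability read by MTT; IC50 derived.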

SMILES	IC50 [µM]
O=S(=O)(NCCCNc1nccc(-c2[nH]c(-c3ccccc3)nc2-c2ccc(F)c(O)c2)n1)c1ccc(C(F)(F)F)cc1	> 10
O=S(=O)(NCCCNc1nccc(-c2[nH]c(-c3ccccc3)nc2-c2ccc(Cl)c(O)c2)n1)c1ccc(F)cc1	> 10

Source: ChEMBL document CHEMBL4732217, “Design, synthesis, biological evaluation, and docking studies of novel (imidazol-5-yl)pyrimidine-based derivatives as dual BRAF/p38α inhibitors” (Eur J Med Chem, 2021)
